The text below walks through data of ChEMBL document CHEMBL4732173, “Easily accessed nitroquinolones exhibiting potent and selective anti-tubercular activity” (Eur J Med Chem, 2021).

As usually defined, the MIC90 is the lowest concentration that inhibits either 90% of growth or 90% of the strains tested, depending on the study.

Converted amounts (≈) assume the structure as drawn.

For the first test, the system named is Mycobacterium tuberculosis. The test is described as follows: Antitubercular activity against Mycobacterium tuberculosis harboring gfp reporter gene and wild type DrpE1 assessed as inhibition of bacterial growth incubated for 14 days by fluorescence based analysis. In kind it is functional. The note with it: 336 h, time 14 day. A digest of the protocol:
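Controls were rifampicin at 2× MIC and 5% DMSO. Plates ran 14 days at 37 °C, 5% CO2, with GFP read at ex 485/em 520. Data were normalised and curve-fitted (Levenberg-Marquardt). MIC90 is the lowest concentration inhibiting >90% of growth.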
A general note: A reporter such as luciferase makes a cellular process visible.
As to `N#Cc1cccc(Cn2cc(C(=O)NCCOCCO)c(=O)c3cc([N+](=O)[O-])ccc32)c1`, the MIC90 amounted to 15 µM (≈ 6.54 µg/mL). Still for that read-out and setting: the result for `N#Cc1cccc(Cn2cc(C(=O)NCCNCCO)c(=O)c3cc([N+](=O)[O-])ccc32)c1` reads 3.69 µM (≈ 1.61 µg/mL); that for `O=C(NO)c1cn(Cc2cccc(Cl)c2)c2ccc([N+](=O)[O-])cc2c1=O`, 125 µM (≈ 46.7 µg/mL). As to `O=C(NCCNCCO)c1cn(Cc2ccc(F)cc2)c2ccc([N+](=O)[O-])cc2c1=O`, the MIC90 worked out at 0.919 µM (≈ 0.394 µg/mL).

Take `O=C(NCCN1CCOCC1)c1cn(Cc2cccc(Cl)c2)c2ccc([N+](=O)[O-])cc2c1=O`: the MIC90 is 31.9 µM (≈ 15 µg/mL). On the same count and under the same terms, next, `O=C(NCCOCCO)c1cn(Cc2ccc(F)cc2)c2ccc([N+](=O)[O-])cc2c1=O`: 8.08 µM (≈ 3.47 µg/mL); `CCOC(=O)c1c[nH]c2c(C(F)(F)F)cc([N+](=O)[O-])cc2c1=O`: 1.84 µM (≈ 0.609 µg/mL); `COCCNC(=O)c1cn(Cc2cccc(Cl)c2)c2ccc([N+](=O)[O-])cc2c1=O`: 0.675 µM (≈ 0.281 µg/mL).

In the case of `O=C(NCCNCCO)c1cn(Cc2cccc(F)c2)c2ccc([N+](=O)[O-])cc2c1=O`, the MIC90 was determined as 3.7 µM (≈ 1.59 µg/mL).

Regarding `O=C(NCCN1CCOCC1)c1cn(Cc2cccc(Br)c2)c2ccc([N+](=O)[O-])cc2c1=O`, the MIC90 was more than 125 µM. On to `N#Cc1cccc(Cn2cc(C(=O)NO)c(=O)c3cc([N+](=O)[O-])ccc32)c1`, for which the MIC90 was more than 125 µM. As to `COCCNC(=O)c1cn(Cc2cccc(C#N)c2)c2ccc([N+](=O)[O-])cc2c1=O`, the MIC90 was more than 125 µM.

With `O=C(NO)c1cn(Cc2cccc(F)c2)c2ccc([N+](=O)[O-])cc2c1=O`, the MIC90 is more than 125 µM.

`O=C(NCCN1CCOCC1)c1cn(Cc2cccc(F)c2)c2ccc([N+](=O)[O-])cc2c1=O`: the MIC90 is more than 125 µM.

As for `N#Cc1cccc(Cn2cc(C(=O)O)c(=O)c3cc([N+](=O)[O-])ccc32)c1`, the MIC90 was more than 125 µM. With `COCCNC(=O)c1cn(Cc2cccc(F)c2)c2ccc([N+](=O)[O-])cc2c1=O`, the MIC90 is more than 125 µM. As for `COCCNC(=O)c1cn(Cc2ccc(F)cc2)c2ccc([N+](=O)[O-])cc2c1=O`, the MIC90 is less than 0.244 µM. Regarding `O=C(NO)c1cn(Cc2cccc(Br)c2)c2ccc([N+](=O)[O-])cc2c1=O`, the MIC90 was more than 125 µM. In the case of `O=C(NCCOCCO)c1cn(Cc2cccc(Cl)c2)c2ccc([N+](=O)[O-])cc2c1=O`, the MIC90 came out at 16 µM (≈ 7.15 µg/mL). Same read-out and setting: next, `O=C(NCCOCCO)c1cn(Cc2cccc(F)c2)c2ccc([N+](=O)[O-])cc2c1=O`: more than 125 µM. On to `COCCNC(=O)c1cn(Cc2ccc(C#N)cc2)c2ccc([N+](=O)[O-])cc2c1=O`, for which the MIC90 is more than 125 µM. As to `N#Cc1ccc(Cn2cc(C(=O)NCCOCCO)c(=O)c3cc([N+](=O)[O-])ccc32)cc1`, the MIC90 turned out to be 14 µM (≈ 6.11 µg/mL). Turning to `N#Cc1ccc(Cn2cc(C(=O)NCCNCCO)c(=O)c3cc([N+](=O)[O-])ccc32)cc1`, the MIC90 was more than 125 µM. Turning to `NNC(=O)c1ccncc1` [ISONIAZID], the MIC90 came out at 0.2 µM (≈ 0.0274 µg/mL). `CO[C@H]1/C=C/O[C@@]2(C)Oc3c(C)c(O)c4c(O)c(c(/C=N/N5CCN(C)CC5)c(O)c4c3C2=O)NC(=O)/C(C)=C\C=C\[C@H](C)[C@H](O)[C@@H](C)[C@@H](O)[C@@H](C)[C@H](OC(C)=O)[C@@H]1C` [RIFAMPIN]: the MIC90 was 0.01 µM (≈ 0.00823 µg/mL).

The test system of the next test is Mycobacterium tuberculosis. The test is described as follows: Antitubercular activity against Mycobacterium tuberculosis harboring gfp reporter gene and DrpE1 mutation assessed as inhibition of bacterial growth incubated for 14 days by fluorescence based analysis. In kind it is functional. The note with it: time 14 day.
Turning to `COCCNC(=O)c1cn(Cc2ccc(F)cc2)c2ccc([N+](=O)[O-])cc2c1=O`, the MIC90 was determined as 62.5 µM (≈ 25 µg/mL).
